# Reference: ChEMBL document CHEMBL4346656, “Synthesis of urea analogues bearing N-alkyl-N'-(thiophen-2-yl) scaffold and evaluation of their innate immune response to toll-like receptors” (Eur J Med Chem, 2019)
# Activity calls are given as the source filed them. No cut-off for these calls is given here.
# Tests used:
# Format in all cases: cell-based
# Toll-like receptor 2 [1] = biological target: T1, Toll-like receptor 2 (Homo sapiens, UniProt O60603); test: Agonist activity at human TLR2 expressed in HEK-Blue cells assessed as activation of SEAP incubated for 24 hrs by quanti-blue SEAP assay
# How it was run: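 TLR2 agonism in HEK-Blue hTLR2 cells, 4 × 10⁴/well, pre-cultured 24 h in DMEM/10% FBS at 37 °C, then treated 24 h with compound in fresh DMEM (tested up to 200 μM). Supernatant SEAP was read with QUANTI-Blue at 37 °C for 0.5–1 h, A620. EC50 came from at least three independent repeats.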
# [2] = biological target: T2, Toll-like receptor 1/2 (Homo sapiens) (UniProt O60603+Q15399); test: Agonist activity at human TLR1/2 expressed in HEK-Blue cells assessed as activation of SEAP at 0.5 uM incubated for 24 hrs by quanti-blue SEAP assay in presence of Anti-hTLR2-IgA
# How it was run: (§1)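 HEK-Blue hTLR2 cells (endogenous TLR1 and TLR6) were seeded at 4 × 10⁴/well in DMEM with 10% FBS and grown 24 h at 37 °C. The medium was then replaced with DMEM holding 0.5 μM compound plus anti-hTLR1-IgG, anti-hTLR2-IgA or anti-hTLR6 antibody (0–10 μg/mL) for 24 h. Supernatant was mixed 1:1 with QUANTI-Blue for 0.5–1 h at 37 °C and A620 read.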
# [3] = biological target: Toll-like receptor 3 (Homo sapiens) (UniProt O15455); test: Agonist activity at human TLR3 expressed in HEK-Blue cells assessed as activation of SEAP up to 100 uM incubated for 24 hrs by quanti-blue SEAP assay
# How it was run: (§2)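 HEK-Blue hTLR3 or hTLR4 cells were seeded at 4 × 10⁴/well and pre-grown 24 h, then incubated 24 h with compound at 0–100 μM. […] SEAP in the supernatant was read by QUANTI-Blue at OD620.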
# [4] = biological target: Toll-like receptor 4 (Homo sapiens) (UniProt O00206); test: Agonist activity at human TLR4 expressed in HEK-Blue cells assessed as activation of SEAP up to 100 uM incubated for 24 hrs by quanti-blue SEAP assay; how it was run: as §2
# Toll-like receptor 2 [5] = biological target: T1, Toll-like receptor 2; test: Agonist activity at human TLR2 expressed in HEK-Blue cells assessed as increase in TLR2 expression at 0.1 uM incubated for 24 hrs by Western blot analysis relative to control
# How it was run: (§3)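 Western blot: HEK-Blue hTLR2 cells, 1.5 × 10⁶/well, were grown 24 h, then treated in serum-free DMEM with compound (0–50 μM) for 24 h. Cells were lysed in RIPA/PMSF, equal lysate loaded, SDS-PAGE, nitrocellulose. Membranes were blocked with 5% milk, probed overnight at 4 °C with rabbit anti-TLR2 (1:2000), then HRP secondary, with GAPDH as loading control. Three independent experiments.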
# Toll-like receptor 2 [6] = biological target: T1, Toll-like receptor 2; test: Agonist activity at human TLR2 expressed in HEK-Blue cells assessed as increase in TLR2 expression at 10 uM incubated for 24 hrs by Western blot analysis relative to control; how it was run: as §3
# [7] = biological target: T2, Toll-like receptor 1/2 (Homo sapiens); test: Agonist activity at human TLR1/2 expressed in HEK-Blue cells assessed as activation of SEAP at 0.5 uM incubated for 24 hrs by quanti-blue SEAP assay in presence of Anti-hTLR1-IgG; how it was run: as §1
# Toll-like receptor 2 [8] = biological target: T1, Toll-like receptor 2; test: Agonist activity at human TLR2 in PMA differentiated THP-1 cells assessed as TNF-alpha production incubated for 4 hrs by ELISA
# How it was run: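 THP-1 cells (2.5 × 10⁵/mL) were differentiated with 100 nM PMA in RPMI/10% FBS for 24 h at 37 °C, 5% CO₂. They were washed, rested 24 h in fresh medium, then treated 4 h with compound in serum-free RPMI. Supernatant TNF-α was measured by sandwich ELISA against recombinant standards, duplicate samples. Mean ± SD, three independent experiments.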
# Toll-like receptor 2 [9] = biological target: T1, Toll-like receptor 2; test: Agonist activity at human TLR2 expressed in HEK-Blue cells assessed as NF-kappaB activation at 10 uM incubated for 24 hrs in presence of NF-kappaB inhibitor, triptolide by quanti-blue SEAP assay
# How it was run: (§4)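 HEK-Blue hTLR2 cells (human TLR2 plus NF-κB-driven SEAP reporter in HEK293) were seeded at 4 × 10⁴/well and pre-grown 24 h at 37 °C. They were then exposed 24 h to compound in DMEM, with or without triptolide. SEAP in the supernatant was read with QUANTI-Blue (1:1, 37 °C, 0.5–1 h) at A620. Mean ± SD of three independent experiments.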
# [10] = Cytotoxicity against human HEK-Blue cells transfected with hTLR2 assessed as cell viability upto 100 uM incubated for 24 hrs by CCK8 assay
# How it was run: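 HEK-Blue hTLR2 cells, 4 × 10⁴/well, were pre-cultured 24 h in DMEM/10% FBS at 37 °C, then exposed to compound for 24 h at 37 °C. Half the medium was removed, CCK-8 added, and incubation run 1–4 h at 37 °C before reading A450. Mean ± SD of three independent experiments.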
# TLR2/TLR6 (Homo sapiens) = TLR2/TLR6 (Homo sapiens) (UniProt O60603+Q9Y2C9); test: Agonist activity at human TLR2/6 expressed in HEK-Blue cells assessed as activation of SEAP at 0.5 uM incubated for 24 hrs by quanti-blue SEAP assay in presence of Anti-hTLR6-IgG; how it was run: as §1
# [11] = biological target: Toll-like receptor 4 (Homo sapiens) (UniProt O00206); test: Agonist activity at human TLR4 expressed in HEK-Blue cells assessed as activation of SEAP at 10 ug/ml incubated for 24 hrs by quanti-blue SEAP assay
# Toll-like receptor 2 [12] = biological target: T1, Toll-like receptor 2; test: Agonist activity at human TLR2 expressed in HEK-Blue cells assessed as NF-kappaB activation at 10 uM incubated for 24 hrs by quanti-blue SEAP assay; how it was run: as §4
# T1 sequence (O60603 whole entry): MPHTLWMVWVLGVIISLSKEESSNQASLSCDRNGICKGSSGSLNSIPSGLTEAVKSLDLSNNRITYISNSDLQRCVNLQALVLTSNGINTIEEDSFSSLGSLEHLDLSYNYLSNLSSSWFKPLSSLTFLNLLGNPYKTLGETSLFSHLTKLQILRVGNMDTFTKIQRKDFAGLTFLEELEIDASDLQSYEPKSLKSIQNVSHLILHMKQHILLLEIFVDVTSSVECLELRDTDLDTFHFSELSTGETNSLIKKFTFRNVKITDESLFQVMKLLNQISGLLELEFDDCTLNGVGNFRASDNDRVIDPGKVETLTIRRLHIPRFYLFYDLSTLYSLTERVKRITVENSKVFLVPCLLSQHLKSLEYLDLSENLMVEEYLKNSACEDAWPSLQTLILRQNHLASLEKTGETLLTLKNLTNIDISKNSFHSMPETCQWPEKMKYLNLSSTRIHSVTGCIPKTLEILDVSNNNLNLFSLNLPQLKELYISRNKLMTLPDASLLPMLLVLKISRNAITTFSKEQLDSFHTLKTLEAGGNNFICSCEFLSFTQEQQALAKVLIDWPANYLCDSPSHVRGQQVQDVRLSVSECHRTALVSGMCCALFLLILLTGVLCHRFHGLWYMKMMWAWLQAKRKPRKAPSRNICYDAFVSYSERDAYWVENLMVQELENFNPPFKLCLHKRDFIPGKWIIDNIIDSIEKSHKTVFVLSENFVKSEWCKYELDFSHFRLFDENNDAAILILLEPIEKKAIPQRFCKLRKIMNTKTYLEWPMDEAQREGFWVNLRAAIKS
# Toll-like receptor 4 (Homo sapiens), sequence (O00206 whole entry): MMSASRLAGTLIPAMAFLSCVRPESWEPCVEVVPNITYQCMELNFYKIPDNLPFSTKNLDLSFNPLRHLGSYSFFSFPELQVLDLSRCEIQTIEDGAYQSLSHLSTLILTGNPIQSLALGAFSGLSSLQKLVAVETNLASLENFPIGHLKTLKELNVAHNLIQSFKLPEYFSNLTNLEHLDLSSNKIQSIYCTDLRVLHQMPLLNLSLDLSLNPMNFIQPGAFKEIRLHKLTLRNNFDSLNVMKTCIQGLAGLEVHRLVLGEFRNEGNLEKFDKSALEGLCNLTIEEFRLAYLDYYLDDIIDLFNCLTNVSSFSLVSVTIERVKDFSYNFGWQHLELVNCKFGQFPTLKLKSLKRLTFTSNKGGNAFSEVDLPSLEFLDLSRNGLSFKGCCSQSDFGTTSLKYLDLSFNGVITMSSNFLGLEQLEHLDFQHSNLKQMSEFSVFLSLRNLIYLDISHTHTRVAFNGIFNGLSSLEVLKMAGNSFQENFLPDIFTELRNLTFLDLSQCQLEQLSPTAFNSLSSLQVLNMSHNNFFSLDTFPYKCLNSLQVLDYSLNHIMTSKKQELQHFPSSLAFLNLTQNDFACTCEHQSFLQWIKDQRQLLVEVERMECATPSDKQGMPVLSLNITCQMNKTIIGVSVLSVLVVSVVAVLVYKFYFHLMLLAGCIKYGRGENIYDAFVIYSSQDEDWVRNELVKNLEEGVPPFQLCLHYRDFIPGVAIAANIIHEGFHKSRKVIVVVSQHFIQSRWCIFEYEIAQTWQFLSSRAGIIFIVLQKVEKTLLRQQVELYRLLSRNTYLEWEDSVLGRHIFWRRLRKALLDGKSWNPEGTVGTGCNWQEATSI
# Toll-like receptor 3 (Homo sapiens), sequence (O15455 whole entry): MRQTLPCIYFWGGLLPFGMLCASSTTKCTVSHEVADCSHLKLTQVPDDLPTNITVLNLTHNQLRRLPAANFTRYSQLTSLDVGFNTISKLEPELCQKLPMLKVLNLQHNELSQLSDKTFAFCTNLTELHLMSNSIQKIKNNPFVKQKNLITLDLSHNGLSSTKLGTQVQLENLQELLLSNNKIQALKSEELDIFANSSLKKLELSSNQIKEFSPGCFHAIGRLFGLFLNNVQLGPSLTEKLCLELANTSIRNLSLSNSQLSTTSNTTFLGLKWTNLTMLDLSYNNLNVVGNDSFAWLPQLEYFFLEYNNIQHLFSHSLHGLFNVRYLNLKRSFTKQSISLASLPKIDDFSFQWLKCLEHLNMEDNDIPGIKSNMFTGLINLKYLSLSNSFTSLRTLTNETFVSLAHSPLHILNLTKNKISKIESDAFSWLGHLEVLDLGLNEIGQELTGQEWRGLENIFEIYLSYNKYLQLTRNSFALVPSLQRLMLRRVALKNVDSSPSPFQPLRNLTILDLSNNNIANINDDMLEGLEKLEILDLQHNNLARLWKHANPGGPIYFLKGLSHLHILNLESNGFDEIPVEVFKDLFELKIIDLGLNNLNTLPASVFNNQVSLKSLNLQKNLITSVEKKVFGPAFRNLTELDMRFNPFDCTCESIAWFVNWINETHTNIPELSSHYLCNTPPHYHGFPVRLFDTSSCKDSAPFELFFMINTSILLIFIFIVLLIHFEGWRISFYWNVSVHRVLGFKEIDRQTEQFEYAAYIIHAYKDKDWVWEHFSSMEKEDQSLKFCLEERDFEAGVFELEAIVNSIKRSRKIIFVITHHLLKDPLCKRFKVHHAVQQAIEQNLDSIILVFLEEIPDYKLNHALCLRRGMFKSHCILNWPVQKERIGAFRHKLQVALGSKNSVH
SMILES,EC50 (Toll-like receptor 2 [1]),EC50 (Toll-like receptor 2 [1]; read-out: EC50) [µM],other results
CCOC(=O)c1c(NC(=O)N2CCN(CCO)CC2)sc2c1CCC2,Not Active,–,–
CN1CCN(C(=O)Nc2sc3c(c2C(=O)O)CCC3)CC1,Not Active,–,–
CCOC(=O)c1c(NC(=S)N2CCN(C)CC2)sc2c1CCCC2,–,6.43,–
CC(C)OC(=O)c1c(NC(=O)N2CCN(C)CC2)sc2c1CCC2,–,4.59,–
CC(C)OC(=O)c1c(NC(=S)N2CCN(C)CC2)sc2c1CCCCC2,Not Active,–,–
CCOC(=O)c1c(NC(=S)N2CCN(c3ccccc3)CC2)sc2c1CCC2,Not Active,–,–
CCCOC(=O)c1c(NC(=O)N2CCN(C)CC2)sc2c1CCC2,–,14.2,–
CC(C)OC(=O)c1c(NC(=S)N2CCN(C)CC2)sc2c1CCC2,–,16.4,–
CC(=O)N1CCN(C(=S)Nc2sc3c(c2C(=O)OC(C)C)CCC3)CC1,Not Active,–,–
COC(=O)c1c(NC(=O)N2CCN(C)CC2)sc2c1CCCCC2,–,1.33,–
CCCOC(=O)c1c(NC(=S)N2CCN(C)CC2)sc2c1CCCC2,Not Active,–,–
CCOC(=O)c1c(NC(=O)N2CCN(C)CC2)sc2c1CCC2,–,0.56,–
CCOC(=O)c1c(NC(=O)N2CCN(C(C)=O)CC2)sc2c1CCC2,Not Active,–,–
CC(C)OC(=O)c1c(NC(=S)N2CCN(C)CC2)sc2c1CCCC2,–,45.2,–
CCOC(=O)c1c(NC(=O)N2CCOCC2)sc2c1CCC2,Not Active,–,–
CCCOC(=O)c1c(NC(=O)N2CCN(C)CC2)sc2c1CCCC2,–,6.63,–
CC(C)OC(=O)c1c(NC(=O)N2CCN(c3ccccc3)CC2)sc2c1CCC2,Not Active,–,–
COC(=O)c1c(NC(=O)N2CCN(C)CC2)sc2c1CCC(C)C2 (stereo unspecified),–,11.8,–
CCOC(=O)c1c(NC(=O)N2CCN(C)CC2)sc2c1CCCC2,–,0.35,–
CCOC(=O)c1c(NC(=S)N2CCN(C(C)=O)CC2)sc2c1CCC2,Not Active,–,–
CCOC(=O)c1c(NC(=O)N2CCCCC2)sc2c1CCC2,Not Active,–,–
COC(=O)c1c(NC(=O)N2CCN(C)CC2)sc2c1CCC2,–,0.45,–
CC(C)OC(=O)c1c(NC(=S)N2CCN(c3ccccc3)CC2)sc2c1CCC2,Not Active,–,–
CCOC(=O)c1c(NC(=O)N2CCN(CC)CC2)sc2c1CCC2,–,8.55,–
CCOC(=O)c1c(NC(=S)N2CCN(C)CC2)sc2c1CCC2,–,3.46,–
CCCCCC1CCc2c(sc(NC(=O)N3CCN(C)CC3)c2C(=O)OC)C1 (stereo unspecified),Not Active,–,–
CC(C)OC(=O)c1c(NC(=S)N2CCNCC2)sc2c1CCC2,Not Active,–,–
COC(=O)c1c(NC(=O)N2CCN(C)CC2)sc2c1CCCC2,–,0.16,Activity [2]: inactive; Activity [3]: inactive; Activity [4]: inactive; fold change (FC) (Toll-like receptor 2 [5]): > 5; fold change (FC) (Toll-like receptor 2 [6]): 8; Activity [7]: inactive; Activity (Toll-like receptor 2 [8]): Dose-dependent effect; Activity (Toll-like receptor 2 [9]): inactive; Activity [10]: Non-Toxic; Activity (TLR2/TLR6 (Homo sapiens)): Active; Activity [11]: inactive; Activity (Toll-like receptor 2 [12]): Active
CCN1CCN(C(=O)Nc2sc3c(c2C(=O)OC(C)C)CCC3)CC1,Not Active,–,–
